Test results: ChEMBL document CHEMBL1671745 (Antimicrob Agents Chemother, 2010)
Converted amounts (≈) assume the structure as drawn. The source made the active and inactive calls. No cut-off for these calls is given here.

Tests used:
[1] = test system: Staphylococcus aureus; experiment: Bactericidal activity against methicillin-resistant Staphylococcus aureus N315 planktonic cell in in vitro pharmacokinetic/pharmacodynamic model assessed as decrease in bacterial count at 10 mg/kg every 24 hrs; format: functional, organism-based; parameters: dose 10 mg/kg
Method in brief: (§1)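 Biofilm reactor with polystyrene coupons. Conditioning: 24 h at 37°C in TSB with 1% glucose, then 16 h continuous flow of TSB with 10% glucose (30-min residence time). […] Coupons (biofilm cells, recovered by vortex/sonication) and medium (planktonic cells) sampled 0–72 h and plated on TSA. Limit of detection 2 log10 CFU/ml, extended to 1 by filtration. Duplicate models.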

[2] = test system: Staphylococcus aureus; experiment: fCmax in Staphylococcus aureus in in vitro pharmacokinetic/pharmacodynamic model at 10 mg/kg every 24 hrs; format: ADME, organism-based; parameters: dose 10 mg/kg
Method in brief: (§2)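 Biofilm reactor with polystyrene coupons, simulating human free-drug profiles in supplemented Mueller-Hinton broth (calcium 25 μg/ml, magnesium 12.5 μg/ml) after a 40-h biofilm conditioning phase. Vancomycin was measured by fluorescence polarization immunoassay (lower limit 2 μg/ml). […] Half-life, AUC and peak were derived by the trapezoidal method.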

[3] = test system: Staphylococcus aureus; experiment: Antimicrobial activity against methicillin-resistant Staphylococcus aureus N315 by CLSI broth microdilution method; format: functional
[4] = Half life in Staphylococcus aureus in in vitro pharmacokinetic/pharmacodynamic model at 10 mg/kg every 24 hrs; format: ADME, organism-based; parameters: dose 10 mg/kg; method in brief: as §2
[5] = test system: Staphylococcus aureus; experiment: Antimicrobial activity against methicillin-susceptible Staphylococcus aureus SH1000 assessed as inhibition of bacterial biofilm formation by CLSI broth microdilution method; format: functional
[6] = test system: Staphylococcus aureus; experiment: Bactericidal activity against Staphylococcus aureus in in vitro pharmacokinetic/pharmacodynamic model assessed as decrease in planktonic cell count at 10 mg/kg every 24 hrs; format: functional
Method in brief: (§3)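 Planktonic cells were sampled (≈1 ml) from the flow biofilm reactor at 0, 4, 8, 24, 32, 48, 56 and 72 h during simulated regimens in SMHB, with duplicate models. Samples were serially diluted or vacuum-filtered against carryover, spiral-plated on TSA, and grown 24 h at 37°C; detection limit 1–2 log10 CFU/ml. Bactericidal means a ≥3-log10 CFU/ml fall from the starting inoculum.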

[7] = AUC (0 to 24 hrs) in Staphylococcus aureus in in vitro pharmacokinetic/pharmacodynamic model at 10 mg/kg every 24 hrs; format: ADME, organism-based; parameters: time < 24 hr, dose 10 mg/kg; method in brief: as §2
[8] = test system: Staphylococcus aureus; experiment: Antimicrobial activity against methicillin-susceptible Staphylococcus aureus SH1000 by CLSI broth microdilution method; format: functional
[9] = test system: Staphylococcus aureus; experiment: Bactericidal activity against methicillin-resistant Staphylococcus aureus N315 planktonic cell in in vitro pharmacokinetic/pharmacodynamic model assessed as decrease in bacterial count at 10 mg/kg every 24 hrs measured after 72 hrs; format: functional; method in brief: as §1
[10] = test system: Staphylococcus aureus; experiment: Bactericidal activity against Staphylococcus aureus in in vitro pharmacokinetic/pharmacodynamic model assessed as decrease in biofilm bacterial count at 10 mg/kg every 24 hrs; format: functional
Method in brief: (§4)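 MSSA SH1000 or MRSA N315 biofilm was conditioned for 40 h (24 h batch in 1% glucose TSB at 37°C, then 16 h flow in 10% glucose TSB) on polystyrene coupons. Simulated regimens ran 72 h in SMHB, duplicate models. Three coupons per time point (0–72 h) were saline-washed, vortexed and sonicated, and drop-plated on TSA. Reduction is log10 CFU/ml versus start; ≥3-log10 counts as bactericidal.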

[11] = test system: Staphylococcus aureus; experiment: Bactericidal activity against methicillin-resistant Staphylococcus aureus N315 in in vitro pharmacokinetic/pharmacodynamic model assessed as decrease in biofilm bacterial count at 10 mg/kg every 24 hrs measured after 72 hrs; format: functional; method in brief: as §1
[12] = test system: Staphylococcus aureus; experiment: Bactericidal activity against methicillin-resistant Staphylococcus aureus N315 in in vitro pharmacokinetic/pharmacodynamic model assessed as decrease in planktonic cell count at 10 mg/kg every 24 hrs measured after 48 hrs; format: functional, organism-based; parameters: dose 10 mg/kg; method in brief: as §1
[13] = Half life in Staphylococcus aureus in in vitro pharmacokinetic/pharmacodynamic model at 250 mg every 12 hrs; format: ADME, organism-based
[14] = test system: Staphylococcus aureus; experiment: fCmax in Staphylococcus aureus in in vitro pharmacokinetic/pharmacodynamic model at 250 mg every 12 hrs; format: ADME, organism-based
[15] = AUC (0 to 24 hrs) in Staphylococcus aureus in in vitro pharmacokinetic/pharmacodynamic model at 250 mg every 12 hrs; format: ADME, organism-based; parameters: dose 250 mg, time < 24 hr
[16] = test system: Staphylococcus aureus; experiment: Bactericidal activity against Staphylococcus aureus in in vitro pharmacokinetic/pharmacodynamic model assessed as decrease in biofilm bacterial count at 400 mg every 24 hrs measured after 72 hrs; format: functional; method in brief: as §4
[17] = test system: Staphylococcus aureus; experiment: Bactericidal activity against Staphylococcus aureus in in vitro pharmacokinetic/pharmacodynamic model assessed as decrease in planktonic cell count at 400 mg every 24 hrs measured after 72 hrs; format: functional; method in brief: as §3
[18] = AUC (0 to 24 hrs) in Staphylococcus aureus in in vitro pharmacokinetic/pharmacodynamic model at 400 mg every 24 hrs; format: ADME, organism-based; parameters: time < 24 hr, dose 400 mg
[19] = test system: Staphylococcus aureus; experiment: fCmax in Staphylococcus aureus in in vitro pharmacokinetic/pharmacodynamic model at 400 mg every 24 hrs; format: ADME, organism-based
[20] = test system: Staphylococcus aureus; experiment: Bactericidal activity against Staphylococcus aureus in in vitro pharmacokinetic/pharmacodynamic model assessed as decrease in biofilm bacterial count at 400 mg every 24 hrs; format: functional; method in brief: as §4
[21] = test system: Staphylococcus aureus; experiment: Bactericidal activity against Staphylococcus aureus in in vitro pharmacokinetic/pharmacodynamic model assessed as decrease in planktonic cell count at 400 mg every 24 hrs; format: functional; method in brief: as §3
[22] = test system: Staphylococcus aureus; experiment: Antimicrobial activity against methicillin-resistant Staphylococcus aureus N315 assessed as inhibition of bacterial biofilm formation by CLSI broth microdilution method; format: functional
Method in brief: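 Biofilm MIC determined using the modified Calgary biofilm device method.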

[23] = test system: Staphylococcus aureus; experiment: fCmax in Staphylococcus aureus in in vitro pharmacokinetic/pharmacodynamic model at 600 mg every 24 hrs; format: ADME, organism-based
[24] = AUC (0 to 24 hrs) in Staphylococcus aureus in in vitro pharmacokinetic/pharmacodynamic model at 600 mg every 24 hrs; format: ADME, organism-based; parameters: dose 600 mg, time < 24 hr
[25] = Half life in Staphylococcus aureus in in vitro pharmacokinetic/pharmacodynamic model; format: ADME, organism-based; method in brief: as §2
[26] = test system: Staphylococcus aureus; experiment: fCmax in Staphylococcus aureus in in vitro pharmacokinetic/pharmacodynamic model; format: ADME, organism-based; method in brief: as §2
[27] = AUC (0 to 24 hrs) in Staphylococcus aureus in in vitro pharmacokinetic/pharmacodynamic model; format: ADME, organism-based; parameters: time < 24 hr; method in brief: as §2

Which Activity [1] does the source give for CCCCCCCCCC(=O)N[C@@H](Cc1c[nH]c2ccccc12)C(=O)N[C@H](CC(N)=O)C(=O)N[C@@H](CC(=O)O)C(=O)N[C@@H]1C(=O)NCC(=O)N[C@@H](CCCN)C(=O)N[C@@H](CC(=O)O)C(=O)N[C@H](C)C(=O)N[C@@H](CC(=O)O)C(=O)NCC(=O)N[C@H](CO)C(=O)N[C@@H]([C@H](C)CC(=O)O)C(=O)N[C@@H](CC(=O)c2ccccc2N)C(=O)O[C@@H]1C here?
The Activity was “Active”.

What about the fCmax [2] of the same compound?
Its fCmax is 11.79 µg/mL.

And the MIC [3]?
The MIC was 0.125 µg/mL (≈ 0.0771 µM).

And the half-life [4]?
Its half-life is 8.21 h.

And the MBIC [5]?
Its MBIC is 2 µg/mL.

What about the log10CFU/ml [6] of the same compound?
Its log10CFU/ml is 2.2.

And the AUC at 24 h [7]?
Its AUC at 24 h is 200000 ng·h/mL.

What about the MIC [8] of the same compound?
The MIC was 0.125 µg/mL (≈ 0.0771 µM).

What about the log10CFU/ml [9] of the same compound?
The log10CFU/ml was 2.78.

And the log10CFU/ml [10]?
The log10CFU/ml was 2.83.

And the log10CFU/ml [11]?
The log10CFU/ml was 2.73.

And the Activity [12]?
The Activity was “inactive”.

With CC[C@H]1OC(=O)[C@H](C)[C@@H](O[C@H]2C[C@@](C)(OC)[C@@H](O)[C@H](C)O2)[C@H](C)[C@@H](O[C@@H]2O[C@H](C)C[C@H](N(C)C)[C@H]2O)[C@](C)(OC)C[C@@H](C)C(=O)[C@H](C)[C@@H](O)[C@]1(C)O [CLARITHROMYCIN] as the compound, how does the half-life [13] read?
The half-life was 3.91 h.

What about the fCmax [14] of the same compound?
The fCmax was 1.15 µg/mL.

What about the MBIC [5] of the same compound?
Its MBIC is greater than 128 µg/mL.

What about the MIC [8] of the same compound?
The MIC was greater than 128 µg/mL.

And the AUC at 24 h [15]?
The AUC at 24 h was 6530 ng·h/mL.

Which results are given for COc1c(N2C[C@@H]3CCCN[C@@H]3C2)c(F)cc2c(=O)c(C(=O)O)cn(C3CC3)c12 [MOXIFLOXACIN]?
log10CFU/ml [16]: 4.06; log10CFU/ml [17]: 4.04; AUC at 24 h [18]: 44200 ng·h/mL; fCmax [19]: 2.52 µg/mL; log10CFU/ml [20]: 2.38; log10CFU/ml [21]: 2.33

What does the source list for CO[C@H]1/C=C/O[C@@]2(C)Oc3c(C)c(O)c4c(O)c(c(/C=N/N5CCN(C)CC5)c(O)c4c3C2=O)NC(=O)/C(C)=C\C=C\[C@H](C)[C@H](O)[C@@H](C)[C@@H](O)[C@@H](C)[C@H](OC(C)=O)[C@@H]1C [RIFAMPIN]?
MIC [3]: < 0.0625 µg/mL; MBIC [22]: <0.0625 µg/mL; fCmax [23]: 3.82 µg/mL; AUC at 24 h [24]: 19600 ng·h/mL

For CN[C@H](CC(C)C)C(=O)N[C@H]1C(=O)N[C@@H](CC(N)=O)C(=O)N[C@H]2C(=O)N[C@H]3C(=O)N[C@H](C(=O)N[C@H](C(=O)O)c4cc(O)cc(O)c4-c4cc3ccc4O)[C@H](O)c3ccc(c(Cl)c3)Oc3cc2cc(c3O[C@@H]2O[C@H](CO)[C@@H](O)[C@H](O)[C@H]2O[C@H]2C[C@](C)(N)[C@H](O)[C@H](C)O2)Oc2ccc(cc2Cl)[C@H]1O [VANCOMYCIN], which half-life [25] is on record?
Its half-life is 5.91 h.

And the MIC [3]?
Its MIC is 0.25 µg/mL (≈ 0.173 µM).

And the fCmax [26]?
Its fCmax is 22.6 µg/mL.

And the MBIC [22]?
The MBIC was 2 µg/mL.

And the AUC(0-t) at 24 h [27]?
Its AUC(0-t) at 24 h is 193000 ng·h/mL.
